Experimental data reported in ChEMBL document CHEMBL4002602, “Design, Synthesis of Novel, Potent, Selective, Orally Bioavailable Adenosine A2A Receptor Antagonists and Their Biological Evaluation” (J Med Chem, 2017).
Activity calls are given as the source filed them. The calls are words filed in the database; no cut-off is given here.

Legend:
Adenosine receptor A2a [1] = biological target: T1, Adenosine receptor A2a (Homo sapiens, UniProt P29274); test: Displacement of [3H]ZM241385 from human adenosine A2A receptor expressed in HEK293 cell membranes measured after 90 mins
How it was run: (§1)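 Competition binding on membranes from HEK-293 cells overexpressing human A1, A2A, A2B or A3, washed with ADA. Radioligands: [3H]-DPCPX 1 nM (A1), [3H]ZM241385 1 nM (A2A), [3H]-MRS-1754 1.6 nM (A2B), [3H]-HEMADO 2 nM (A3). Buffer was 50 mM Tris with EDTA and ADA; MgCl2 10 mM for A2A/A3; A2B at pH 6.5 with 5 mM MgCl2. Incubation 90 min at room temperature, then filtration. Nonspecific binding defined by NECA 100 μM. Ki values: mean of two experiments, triplicate points.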

Adenosine receptor A1 [2] = biological target: T2, Adenosine receptor A1 (Homo sapiens, UniProt P30542); test: Antagonist activity at human adenosine A1 receptor expressed in HEK293 cell membranes assessed as decrease in CPA/forskolin-induced cAMP level pretreated for 15 mins followed by agonist addition for 15 mins and subsequent forskolin stimulation measured after 30 mins; type: functional, cell-based
T2 sequence (P30542 whole entry): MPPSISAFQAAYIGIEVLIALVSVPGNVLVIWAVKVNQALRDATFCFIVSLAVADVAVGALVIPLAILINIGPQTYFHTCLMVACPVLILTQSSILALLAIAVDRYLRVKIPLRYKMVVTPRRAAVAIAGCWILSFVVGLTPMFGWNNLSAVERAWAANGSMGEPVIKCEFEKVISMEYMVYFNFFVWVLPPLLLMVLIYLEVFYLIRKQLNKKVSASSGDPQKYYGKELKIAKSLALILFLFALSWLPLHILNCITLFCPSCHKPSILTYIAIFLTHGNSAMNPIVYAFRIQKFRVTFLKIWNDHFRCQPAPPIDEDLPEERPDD
How it was run: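 HTRF cAMP assay in overnight-seeded HEK cells expressing human A1, A2A or A2B, pretreated with ADA 1 U/ml for 90 min at 37 °C. Cells were given compound at increasing concentrations for 15 min, then agonist at room temperature in incomplete DMEM with ADA: CPA 1 nM, 15 min (A1); CGS-21680 10 nM, 30 min (A2A); NECA 70 nM, 15 min (A2B). Rolipram 20 μM for A1 and A2A; forskolin 30 min for A1 only. 12 concentrations, triplicates; IC50/Ki by curve fitting.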

Adenosine receptor A2b [3] = biological target: T3, Adenosine receptor A2b (Homo sapiens, UniProt P29275); test: Antagonist activity at human adenosine A2B receptor expressed in HEK293 cell membranes assessed as decrease in NECA/forskolin-induced cAMP level pretreated for 15 mins followed by agonist addition for 15 mins and subsequent forskolin stimulation measured after 30 mins; type: functional, cell-based
T3 sequence (P29275 whole entry): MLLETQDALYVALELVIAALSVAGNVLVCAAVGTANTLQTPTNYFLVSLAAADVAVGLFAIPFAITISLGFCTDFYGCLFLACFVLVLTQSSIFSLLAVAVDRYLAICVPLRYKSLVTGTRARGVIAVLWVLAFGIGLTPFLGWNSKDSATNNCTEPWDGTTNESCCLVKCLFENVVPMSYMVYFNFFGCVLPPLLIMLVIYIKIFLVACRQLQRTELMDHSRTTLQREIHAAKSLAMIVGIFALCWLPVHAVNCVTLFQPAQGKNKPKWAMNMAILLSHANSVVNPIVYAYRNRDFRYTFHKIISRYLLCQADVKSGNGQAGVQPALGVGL

[4] = biological target: T4, Adenosine receptor A3 (Homo sapiens) (UniProt P0DMS8); test: Displacement of [3H]-HEMADO from human adenosine A3 receptor expressed in HEK293 cell membranes at 30 uM measured after 90 mins
T4 sequence (whole entry): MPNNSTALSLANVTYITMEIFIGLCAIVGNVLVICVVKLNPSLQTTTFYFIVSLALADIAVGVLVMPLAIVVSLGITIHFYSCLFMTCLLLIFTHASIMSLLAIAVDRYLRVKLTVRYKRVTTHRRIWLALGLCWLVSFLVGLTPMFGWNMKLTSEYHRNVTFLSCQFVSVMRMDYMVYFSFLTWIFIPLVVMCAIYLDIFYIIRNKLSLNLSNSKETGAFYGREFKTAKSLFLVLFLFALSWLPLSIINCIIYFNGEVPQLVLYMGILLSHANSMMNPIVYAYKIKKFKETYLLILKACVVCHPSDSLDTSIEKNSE

Adenosine receptor A2b [5] = biological target: T3, Adenosine receptor A2b; test: Displacement of [3H]-MRS-1754 from human adenosine A2B receptor expressed in HEK293 cell membranes measured after 90 mins
Adenosine receptor A2a [6] = biological target: T1, Adenosine receptor A2a; test: Antagonist activity at human adenosine A2A receptor expressed in HEK293 cell membranes assessed as decrease in CGS-21680-induced cAMP level pretreated for 15 mins followed by agonist addition for 30 mins
Adenosine receptor A1 [7] = biological target: T2, Adenosine receptor A1; test: Displacement of [3H]-DPCPX from human adenosine A1 receptor expressed in HEK293 cell membranes measured after 90 mins; how it was run: as §1
[8] = biological target: T5, Adenosine receptor A1 (Homo sapiens) (UniProt P30542); test: Displacement of [3H]-DPCPX from human adenosine A1 receptor expressed in HEK293 cell membranes at 1 uM measured after 90 mins relative to control
T5 sequence (whole entry): T2 sequence (P30542 whole entry)

Liver [9] = test: Metabolic stability in human liver microsomes assessed as metabolic rate at 1 uM preincubated for 5 mins followed by addition of NADPH measured after 3 to 30 mins by LC-MS/MS analysis; type: ADME, microsome
[10] = biological target: T6, Adenosine receptor A2b (Homo sapiens) (UniProt P29275); test: Displacement of [3H]-MRS-1754 from human adenosine A2B receptor expressed in HEK293 cell membranes at 1 uM measured after 90 mins relative to control
T6 sequence (whole entry): T3 sequence (P29275 whole entry)

Liver [11] = test: Metabolic stability in rat liver microsomes assessed as metabolic rate at 1 uM preincubated for 5 mins followed by addition of NADPH measured after 3 to 30 mins by LC-MS/MS analysis; type: ADME, microsome
[12] = biological target: T4, Adenosine receptor A3 (Homo sapiens); test: Displacement of [3H]-HEMADO from human adenosine A3 receptor expressed in HEK293 cell membranes at 1 uM measured after 90 mins relative to control

T1 sequence (P29274 whole entry): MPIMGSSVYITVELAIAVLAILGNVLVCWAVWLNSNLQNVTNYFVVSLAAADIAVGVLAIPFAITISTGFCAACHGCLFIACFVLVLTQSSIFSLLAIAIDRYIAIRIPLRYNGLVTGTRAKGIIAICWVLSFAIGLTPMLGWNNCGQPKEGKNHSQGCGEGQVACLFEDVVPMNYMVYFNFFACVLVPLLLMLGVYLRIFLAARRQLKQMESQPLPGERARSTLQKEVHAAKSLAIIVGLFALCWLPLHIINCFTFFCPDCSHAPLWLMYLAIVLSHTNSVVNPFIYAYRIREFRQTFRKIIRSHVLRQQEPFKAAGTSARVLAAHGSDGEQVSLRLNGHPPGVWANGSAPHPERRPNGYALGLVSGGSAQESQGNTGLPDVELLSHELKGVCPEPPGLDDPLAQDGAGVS

Compound	Ki (Adenosine receptor A2a [1]) [nM]	Ki (Adenosine receptor A2a [6]) [nM]	inhibition [8] [%]	Drug metabolism (Liver [9]) [nmol/min/mg]	inhibition [10] [%]	Drug metabolism (Liver [11]) [nmol/min/mg]	inhibition [12] [%]	other results
COc1cccc(OC(C)(C)C(=O)Nc2nc3c(OC)cnc(N4CCOCC4)c3s2)c1	42	–	–	–	–	–	–	–
COc1ccc(N2CCOCC2)c2sc(NC(=O)C(C)(C)Oc3ccc(Cl)cc3)nc12	51	–	–	–	–	–	–	–
COc1cnc(N2CCOCC2)c2sc(NC(=O)C(C)(C)Oc3ccc4c(c3)OCO4)nc12	42	–	–	–	–	–	–	–
COc1cnc(N2CCOCC2)c2sc(NC(=O)C(C)(C)Oc3ccc(Cl)cc3)nc12	29	–	–	–	–	–	–	–
COc1ccc(N2CCOCC2)c2sc(NC(=O)C3(C)CCC(O)CC3)nc12 (stereo not given)	5.9	1.1	–	–	–	–	–	Ki (Adenosine receptor A1 [2]): 41.8 nM; Ki (Adenosine receptor A2b [3]): 1000 nM; Activity [4]: inactive; Ki (Adenosine receptor A2b [5]): 23 nM; Ki (Adenosine receptor A1 [7]): 90 nM
COc1cnc(N2CCOCC2)c2sc(NC(=O)C(C)(C)Oc3ccc(F)cc3F)nc12	13	13.5	39	< 0.03	11	< 0.01	47	–
COc1ccc(N2CCOCC2)c2sc(NC(=O)C(C)(C)Oc3ccc(F)cc3F)nc12	7	2.6	33	0.11	0	0.07	21	–
COc1ccc(N2CCOCC2)c2sc(NC(=O)C(C)(C)Oc3c(F)cccc3F)nc12	8	1	37	0.16	19	0.09	10	–
COc1ccc(N2CCOCC2)c2sc(NC(=O)C(C)(C)Oc3ccc(C(F)(F)F)cc3)nc12	76	–	–	–	–	–	–	–
COCCOc1cccc(OC(C)(C)C(=O)Nc2nc3c(OC)cnc(N4CCOCC4)c3s2)c1	14	28	38	0.1	23	0.05	41	–
COc1cnc(N2CCOCC2)c2sc(NC(=O)C(C)(C)Oc3ccc(F)c(F)c3)nc12	12	24	50	0.05	42	0.03	47	–
COc1cnc(N2CCOCC2)c2sc(NC(=O)C(C)(C)Oc3ccc(C)cc3)nc12	55	–	–	–	–	–	–	–
COCCOc1cccc(OC(C)(C)C(=O)Nc2nc3c(OC)ccc(N4CCOCC4)c3s2)c1	22	–	34	–	38	–	20	–
COc1ccc(OC(C)(C)C(=O)Nc2nc3c(OC)ccc(N4CCOCC4)c3s2)cc1OC	19	1.8	0	0.06	25	0.11	0	–
COc1ccc(N2CCOCC2)c2sc(NC(=O)C(C)(C)Oc3ccc4c(c3)OCO4)nc12	17	2.1	0	–	0	0.05	29	–
COc1ccc(N2CCOCC2)c2sc(NC(=O)C(C)(C)Oc3ccc(C#N)cc3)nc12	58	–	–	–	–	–	–	–
COc1ccc(N2CCOCC2)c2sc(NC(=O)C(C)(C)Oc3ccc(C(C)(C)C)cc3)nc12	500	–	–	–	–	–	–	–
COc1ccc(N2CCOCC2)c2sc(NC(=O)C3(C)CCC(O)(C(C)C)CC3)nc12 (stereo not given)	17	2.1	–	–	–	–	–	–
COc1cnc(N2CCOCC2)c2sc(NC(=O)C(C)(C)Oc3cccc(F)c3)nc12	14	4.7	90	< 0.04	42	< 0.02	94	–
COc1ccc(N2CCOCC2)c2sc(NC(=O)C(C)(C)Oc3ccc(C)cc3)nc12	5.4	8.3	7	0.09	14	0.1	5	–
COc1cnc(N2CCOCC2)c2sc(NC(=O)C(C)(C)Oc3c(F)cccc3F)nc12	15	26.5	33	0.11	42	0.05	48	–
COc1ccc(N2CCOCC2)c2sc(NC(=O)C(C)(C)Oc3cccc(F)c3)nc12	2.8	0.95	52	0.08	36	0.1	20	–
COc1cnc(N2CCOCC2)c2sc(NC(=O)C(C)(C)Oc3ccccc3F)nc12	21	–	–	–	–	–	–	–
COc1cnc(N2CCOCC2)c2sc(NC(=O)C(C)(C)Oc3cccc(C(F)(F)F)c3)nc12	24	–	–	–	–	–	–	–
CCC1(O)CCC(C)(C(=O)Nc2nc3c(OC)ccc(N4CCOCC4)c3s2)CC1 (stereo not given)	25	–	–	–	–	–	–	–
